These results are taken from ChEMBL document CHEMBL1143677, “Discovery of 4-aryl-4H-chromenes as a new series of apoptosis inducers using a cell- and caspase-based high-throughput screening assay. 3. Structure-activity relationships of fused rings at the 7,8-positions” (J Med Chem, 2007).

As usually defined, the EC50 is the concentration giving half of the maximal effect. As usually defined, the IC50 is the concentration that inhibits the measured activity by half. In general, GI50 refers to the concentration giving 50% growth inhibition. The low end stands for greater sensitivity of the cells, the high end for lower sensitivity of the cells.

The subject of assay [1] is T47D. Nature of the assay: Apoptosis inducing activity in human T47D cells by caspase activation assay. Type of assay: functional, cell-based. In a few lines: (§1)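 Cell-based caspase activation (apoptosis induction) HTS assay run in T47D breast and H1299 non-small-cell lung cancer cells; EC50 reported as mean ± SEM of three or more experiments.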
The test system of another assay is NCI-H1299. Description: Apoptosis inducing activity in human H1299 cells by caspase activation assay. Type of assay: functional, cell-based. The procedure, abridged:
as §1

For another assay, the target named is Tubulin. Description: Inhibition of tubulin polymerization. Type of assay: protein-complex assay, Homo sapiens.
The nature of assay [2]: Growth inhibition of human H1299 cells after 48 hrs. The assay is classed as functional. To be noted: NCI-H1299, 48 h. In a few lines: (§2)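 Cells were exposed continuously to compound for 48 h at 37 °C in 96-well format. CellTiter-Glo reagent was added with agitation, then 10-15 min at room temperature before luminescence read-out.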
Assay [3] concerns T47D. Nature of the assay: Growth inhibition of human T47D cells after 48 hrs. The assay is classed as functional. The procedure, abridged: as §2

For `COc1cc(OC)cc(C2C(C#N)=C(N)Oc3c2ccc2cc[nH]c32)c1` (stereo not given), the values for the concentration giving a half-maximal response (EC50) with T47D [1] and in the assay with NCI-H1299 were 0.031 µM and 0.059 µM, respectively.

Turning to `COc1cccc(C2C(C#N)=C(N)Oc3c2ccc2cc[nH]c32)c1` (stereo not given), the 50% effective concentration (EC50) in the assay on T47D [1] worked out at 0.088 µM; in the assay on NCI-H1299 it was 0.14 µM.

Take `COc1cc(C2C(C#N)=C(N)Oc3c2ccc2ccccc32)cc(OC)c1OC` (stereo not given): the EC50 in the assay with T47D [1] was 0.027 µM; in the assay on NCI-H1299 it was 0.067 µM.

For the compound `COc1cc(C2C(C#N)=C(N)Oc3c2ccc2ncccc32)cc(OC)c1OC` (stereo not given), the 50% effective concentration (EC50) in the assay on T47D [1] stood at 0.16 µM; in the assay with NCI-H1299 it was 0.022 µM.

`COc1cc(C2C(C#N)=C(N)Oc3c2ccc2cc[nH]c32)cc(Br)c1OC` (stereo not given) gave an IC50 against Tubulin of 0.9 µM. In addition, the concentration for 50% growth inhibition (GI50) in assay [2] was 0.006 µM; in the assay on T47D [3] it was 0.009 µM. Moreover, a half-maximal effect with NCI-H1299 (EC50) was put at 0.053 µM.

For `COc1cc(OC)cc(C2C(C#N)=C(N)Oc3c2ccc2[nH]ccc32)c1` (stereo not given), the values for the half-maximal effective concentration (EC50) in the assay with T47D [1] and in the assay on NCI-H1299 were 0.03 µM and 0.12 µM, respectively.

Turning to `N#CC1=C(N)Oc2c(ccc3[nH]ccc23)C1c1ccccc1` (stereo not given), in the assay on NCI-H1299, the concentration giving a half-maximal response (EC50) stood at 0.43 µM.

Take `COc1cc(C2C(C#N)=C(N)Oc3c2ccc2ccccc32)cc(Br)c1OC` (stereo not given): the concentration for a half-maximal effect (EC50) in the assay on T47D [1] is 0.073 µM; in the assay on NCI-H1299 it was 0.093 µM.

For `COc1cc(C2C(C#N)=C(N)Oc3c2ccc2cnccc32)cc(Br)c1OC` (stereo not given), the results for the EC50 with T47D [1] and in the assay with NCI-H1299 were 0.061 µM and 0.15 µM, respectively. Also, the GI50 amounted to 0.071 µM in assay [2] and 0.057 µM in the assay with T47D [3].

For `N#CC1=C(N)Oc2c(ccc3[nH]ccc23)C1c1cccnc1` (stereo not given), the concentration for a half-maximal effect (EC50) came out at 0.11 µM with T47D [1] and 0.19 µM in the assay on NCI-H1299.

`COc1cncc(C2C(C#N)=C(N)Oc3c2ccc2[nH]ccc32)c1` (stereo not given): the EC50 with T47D [1] is 0.016 µM; with NCI-H1299, 0.03 µM.

As for `COc1cc(C2C(C#N)=C(N)Oc3c2ccc2cc[nH]c32)cc(OC)c1OC` (stereo not given), the EC50 stood at 0.072 µM in the assay on T47D [1] and 0.18 µM in the assay with NCI-H1299.

`COc1cc(C2C(C#N)=C(N)Oc3c2ccc2c3CCCC2)cc(Br)c1OC` (stereo not given): the results for the EC50 with T47D [1] and in the assay on NCI-H1299 were 0.19 µM and 0.52 µM, respectively.

`COc1cc(C2C(C#N)=C(N)Oc3c2ccc2nc(C)c(C)nc32)cc(Br)c1OC` (stereo not given): the results for the concentration for a half-maximal effect (EC50) in the assay on T47D [1] and with NCI-H1299 were 2.12 µM and 2.72 µM, respectively.

In turn, `COc1cc(C2C(C#N)=C(N)Oc3c2ccc2[nH]ccc32)cc(Br)c1OC` (stereo not given) gave an IC50 against Tubulin of 0.4 µM. In addition, the concentration for 50% growth inhibition (GI50) came out at 0.019 µM in assay [2] and 0.008 µM in the assay with T47D [3]. Moreover, in the assay with NCI-H1299, the response was half-maximal at 0.013 µM (EC50).

With `COc1cc(C2C(C#N)=C(N)Oc3c2ccc2cnccc32)cc(OC)c1OC` (stereo not given), the half-maximal effective concentration (EC50) in the assay on T47D [1] was 0.12 µM; in the assay on NCI-H1299 it was 0.44 µM.

For the compound `COc1cc(C2C(C#N)=C(N)Oc3c2ccc2cnccc32)cc(I)c1OC` (stereo not given), the concentration giving a half-maximal response (EC50) in the assay on T47D [1] was found to be 0.064 µM; in the assay with NCI-H1299, 0.13 µM.

Turning to `Cc1cncc(C2C(C#N)=C(N)Oc3c2ccc2cnccc32)c1` (stereo not given), the EC50 in the assay on T47D [1] was 0.23 µM; in the assay with NCI-H1299 it was 0.29 µM.

Regarding `Cc1cncc(C2C(C#N)=C(N)Oc3c2ccc2[nH]ccc32)c1` (stereo not given), the results for the 50% effective concentration (EC50) in the assay with T47D [1] and in the assay on NCI-H1299 were 0.013 µM and 0.065 µM, respectively. Also, the 50% growth inhibitory concentration (GI50) in assay [2] is 0.1 µM; in the assay with T47D [3], 0.073 µM.

Consider `COc1cc(C2C(C#N)=C(N)Oc3c2ccc(N)c3N)cc(Br)c1OC` (stereo not given), for which the concentration for 50% growth inhibition (GI50) in assay [2] was found to be 0.031 µM; in the assay with T47D [3], 0.15 µM.

With `COc1cc(C2C(C#N)=C(N)Oc3c2ccc2ncccc32)cc(Br)c1OC` (stereo not given), the EC50 in the assay on T47D [1] was 0.065 µM; with NCI-H1299, 0.14 µM.

As for `N#CC1=C(N)Oc2c(ccc3[nH]ccc23)C1c1cccc(C#N)c1` (stereo not given), the half-maximal effective concentration (EC50) with T47D [1] and with NCI-H1299 was 0.043 µM each time.

Turning to `COc1cc(C2C(C#N)=C(N)Oc3c2ccc2[nH]ccc32)cc(OC)c1OC` (stereo not given), the EC50 with T47D [1] came out at 0.03 µM; in the assay on NCI-H1299 it was 0.077 µM.

As for `COc1cc(C2C(C#N)=C(N)Oc3c2ccc2[nH]ccc32)cc(Br)c1O` (stereo not given), the EC50 is 0.013 µM in the assay on T47D [1] and 0.025 µM in the assay with NCI-H1299. The 50% growth inhibitory concentration (GI50) in assay [2] came out at 0.071 µM; in the assay with T47D [3], 0.057 µM.

In the case of `N#CC1=C(N)Oc2c(ccc3cc[nH]c23)C1c1cccc(C#N)c1` (stereo not given), the figures for the half-maximal effective concentration (EC50) in the assay on T47D [1] and in the assay on NCI-H1299 were 0.12 µM and 0.13 µM, respectively.

Take `COc1cc(C2C(C#N)=C(N)Oc3c2ccc2cc[nH]c32)cc(Br)c1O` (stereo not given): the EC50 in the assay with T47D [1] was determined as 0.035 µM; in the assay on NCI-H1299, 0.08 µM. The GI50 (in assay [2]; in the assay on T47D [3]) was 0.07 µM each time.

Turning to `COc1cccc(C2C(C#N)=C(N)Oc3c2ccc2[nH]ccc32)c1` (stereo not given), the half-maximal effective concentration (EC50) came to 0.052 µM with T47D [1] and 0.066 µM in the assay on NCI-H1299.

In the case of `N#CC1=C(N)Oc2c(ccc3[nH]ccc23)C1c1cccc([N+](=O)[O-])c1` (stereo not given), the EC50 stood at 0.068 µM in the assay with T47D [1] and 0.096 µM with NCI-H1299.

As for `N#CC1=C(N)Oc2c(ccc3cnccc23)C1c1cncc(Br)c1` (stereo not given), the EC50 in the assay with T47D [1] is 0.12 µM; in the assay with NCI-H1299, 0.15 µM.

Consider `COc1cc(C2C(C#N)=C(N)Oc3c2ccc2ccccc32)cc(I)c1OC` (stereo not given), for which the concentration giving a half-maximal response (EC50) with T47D [1] worked out at 0.064 µM; with NCI-H1299, 0.128 µM.

In the case of `COc1cc(C2C(C#N)=C(N)Oc3c2ccc2nccnc32)cc(Br)c1OC` (stereo not given), the EC50 in the assay with T47D [1] amounted to 0.46 µM; with NCI-H1299 it was 0.86 µM. Besides, the figures for the 50% growth inhibitory concentration (GI50) (in assay [2]; in the assay on T47D [3]) were 0.55 µM and 0.45 µM, respectively.

In the case of `COc1cc(C2C(C#N)=C(N)Oc3c2ccc2cccnc32)cc(Br)c1OC` (stereo not given), the 50% effective concentration (EC50) worked out at 0.029 µM in the assay on T47D [1] and 0.094 µM in the assay on NCI-H1299.

Consider `COc1cc(C2C(C#N)=C(N)Oc3c2ccc2[nH]c(C)cc32)cc(Br)c1OC` (stereo not given), for which the GI50 in assay [2] was 0.14 µM; in the assay with T47D [3], 0.089 µM. In the assay with NCI-H1299, this compound yielded an EC50 of 0.057 µM.
